This note sets out measurements from PubChem BioAssay.

Broadly, the viability is a read-out of living cells in per cent, often relative to untreated cells. Usually inhibition stands for the change of the read-out against control, counted positive when it falls.

A number with no mark means an inactive call. Records with an inconclusive call do not appear. Active and inactive are the calls of the source.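 Rule for the calls, unless noted: active = viability at or below 27.92% in each of two runs, the all-compound median minus 4 SD; inconclusive = no clear call, values can overlap the other calls; inactive = the rest.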

A short description of test [1]: S. cerevisiae growth inhibition in permissive medium (OD615), pilot counter-assay for S. cerevisiae lifespan shortening project, permissive growth control (AID 705;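 active = growth inhibition above 25% in both replicates, a cutoff set 3 SD above the mean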). The following applies: OD615, 24 h, at 10 µM, stronger effect = higher value. A digest of the protocol: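 Timing: 24 h exposure, 30 °C / Material: Saccharomyces cerevisiae strain carrying genetically modified DeaD replicative-lifespan system / Signal: OD at 615 nm / Compound: 10 µM single dose, 0.25% DMSO / Medium: SC raffinose/galactose permissive medium / Evaluation: reduction in yeast growth (OD615)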

Test [2] in a line: S. cerevisiae growth inhibition in restrictive medium, OD615, pilot screen, restrictive growth control, yeast lifespan reduction project (AID 706;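 active = growth inhibition above a set limit, 3 SD over mean compound inhibition, in both replicates, cut at about 43% in these data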;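 note: modified DeaD lifespan yeast strain shifted to restrictive glucose medium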). The following applies: OD615, 48 h, at 10 µM, stronger effect = higher value. A digest of the protocol:
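System: Engineered S. cerevisiae DeaD strain | Detection: OD615 | Buffer or medium: CSMM-D glucose medium | Doses: 10 µM compound, 0.25% DMSO | Timing: 4 h pre-growth plus 48 h compound exposure, 30 °C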

Test [3] can be described thus: doxorubicin toxicity protection in MRP-1 cells – H69AR cells, CellTiter-Glo, duplicate, MRP-1 activator project, pilot screen (AID 807;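 active = viability increase at or above a cutoff of the median across tested compounds plus 3 SD, cut at about 8.5% in these data, passing the limit was not always enough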;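 note: compound pretreatment 18-22 h then 72 h combined with doxorubicin; 0% = doxorubicin alone and 100% = vehicle without doxorubicin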). The following applies: H69AR viability with doxorubicin, CellTiter-Glo luminescence; at 10 µM; stronger effect = higher value. (In ATP-based viability assays light output follows the ATP content of the culture.)
Test [4] can be described thus: viability of HCT116 without oncogenic beta-catenin – human colon tumor cells, pilot screen (AID 823;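 active = cell viability at or below a set limit in both duplicate runs, the limit being the all-compound median minus 4 SD, cut at about 23% in these data, passing the limit was not always enough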;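 note: 0% = wells killed by 20 µM Hyamine and 100% = untreated DMSO cell wells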). As to conditions: HCT116 beta-catenin knockout viability, CellTiter-Glo, 60 h; at 10 µM; stronger effect = lower value.
Test [5] can be described thus: viability of PTEN-null HCT116 cells – cell-based, HCT116 clonal line, CellTiter-Glo, pilot screen (AID 824).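 Note: 0% = 20 µM Hyamine control and 100% = vehicle cell control.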 The following applies: HCT116 PTEN-deleted viability, 60 h, at 10 µM, stronger effect = lower value.
Test [6] in a line: RAM pathway blockade in budding yeast – dse1pr::URA3 reporter, 5-FOA selection, pilot screen (AID 869;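 active = inhibition over a set limit, the all-compound mean plus 3 SD, in both replicate runs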;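 note: 0% = DMSO wells with no growth and 100% = 10 µM 1-NA-PP1 with full growth; RAM network block rescues cells from 5-FOA so hits raise OD615 growth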). As to conditions: S. cerevisiae dse1pr::URA3 5-FOA growth, OD615, 2 d; at 10 µM; stronger effect = higher value; strain carries analog-sensitive mutant Cbk1 kinase.
Test [7] in a line: RAM signaling pathway blockade in yeast – S. cerevisiae, Pdr1DBD-CYC8 efflux-inhibited sensitized strain, primary screen (AID 1298;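 active = RAM network inhibition above 8.4% in each of two replicates, 3 SD over the compound average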;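 note: 0% = DMSO untreated cells without growth and 100% = 10 µM 1-NA-PP1 full growth; higher means more yeast growth rescued from 5-FOA killing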). The following applies: S. cerevisiae cbk1-as DSE1-URA3 strain, 5-FOA growth OD615, 2 d; at 50 µM; stronger effect = higher value.

On to `O=C(Cn1c(CN2CCCCC2)nc2ccccc2c1=O)NC1CCCCC1`, for which the results for the growth inhibition in test [1] and in test [2] were -7.65% and -24.4%, respectively. Further, the viability increase in test [3] was -2.4%. Further, the viability in test [4] was 95.4%; in test [5], 88%. The inhibition in test [6] is -0.59%. The RAM network inhibition in test [7] is -1.71%.
For `COc1ccc(N(CC(=O)NCc2ccc3c(c2)OCO3)S(=O)(=O)c2c(C)nn(C)c2C)cc1`, the values for the growth inhibition in test [1] and in test [2] were -12.2% and -3.47%, respectively. Moreover, the viability increase in test [3] is -2.86%. Moreover, the viability in test [4] and in test [5] was 101% throughout. Besides, the inhibition in test [6] is 0.12%. The RAM network inhibition in test [7] is 2.04%.
With `CC(=O)C1=C(C)NC(SCC(N)=O)=C(C#N)C1c1cccnc1` (stereo unspecified), the growth inhibition in test [1] is 6.58%; in test [2], 20.8%. The viability increase in test [3] was 1.67%. For the same compound, the viability in test [4] was 104%; in test [5], 101%. In addition, in test [6], the inhibition was 1.12%. In addition, the RAM network inhibition in test [7] was 1.65%.
In the case of `CC(=O)NC(C)(C)C1CC=C(C)/C(=N\O)C1` (stereo unspecified), the growth inhibition in test [1] was -3.7%; in test [2], -1.12%. Moreover, the viability increase in test [3] is -0.02%. The viability is 104% in test [4] and 101% in test [5]. Besides, the inhibition in test [6] was 1.36%. The RAM network inhibition in test [7] was -0.78%.
Take `CCC(=O)Nc1c2c(nn1-c1ccc(F)cc1)CS(=O)C2` (stereo unspecified): the results for the growth inhibition in test [1] and in test [2] were -7.18% and 1.07%, respectively. Also, the viability increase in test [3] is 0.7%. Moreover, the viability in test [4] was 99.2%; in test [5], 99.5%. For the same compound, the inhibition in test [6] is 0.265%. Besides, the RAM network inhibition in test [7] was 2.18%.
Regarding `CC(=O)c1c(C)oc(C)c1CSCc1ccc(C(=O)O)o1`, the growth inhibition in test [1] is -4.54%; in test [2], 0.22%. Besides, the viability increase in test [3] was -2.16%. In addition, the viability in test [4] was 95.7%; in test [5], 97.9%. The inhibition in test [6] was 0.665%. In addition, the RAM network inhibition in test [7] was 3.55%.
As for `CCC(=O)Nc1cccc(-c2nnc(SCC(=O)c3ccccc3)n2C)c1`, the growth inhibition is 0.325% in test [1] and 45.9% (active) in test [2]. The viability increase in test [3] is -1.76%. For the same compound, the viability in test [4] is 91.7%; in test [5], 92.6%. In test [6], the inhibition is 0%. Besides, the RAM network inhibition in test [7] was 4.95%.
As for `Cc1ccc(C)c2c1sc(=NC(=O)CN1C(=O)CCC1=O)n2C`, the figures for the growth inhibition in test [1] and in test [2] were -15% and -2.54%, respectively. Also, the viability increase in test [3] was -1.69%. Further, the viability is 88% in test [4] and 83.2% in test [5]. Also, the inhibition in test [6] was 2.84%. In addition, in test [7], the RAM network inhibition is 5.96%.
With `CCCOc1ccc(C2c3c(oc4cc(C)c(C)cc4c3=O)C(=O)N2CCCN(C)C)cc1` (stereo unspecified), the growth inhibition in test [1] was -3.96%; in test [2], -1.01%. Further, the viability increase in test [3] is 0.77%. Besides, the viability is 104% in test [4] and 109% in test [5]. Besides, in test [6], the inhibition is 0.185%. Also, in test [7], the RAM network inhibition was -0.1%.
Consider `COc1ccc(N(CC(=O)NC2CCCCC2)S(=O)(=O)c2cccnc2)cc1`, for which the growth inhibition in test [1] was -2.11%; in test [2], 3.61%. The viability increase in test [3] is -1.68%. Besides, the viability is 99.6% in test [4] and 105% in test [5]. Moreover, the inhibition in test [6] was 1.57%. Further, the RAM network inhibition in test [7] is 2.86%.
For `O=C(CSc1nc2ccccc2o1)NCc1ccco1`, the growth inhibition in test [1] is -11.6%; in test [2], -16%. Also, in test [3], the viability increase is -3.53%. In addition, the viability in test [4] was 102%; in test [5], 98%. Further, the inhibition in test [6] was 0.97%. For the same compound, the RAM network inhibition in test [7] was 5.5%.
On to `FC(F)(F)c1nnc2ccc(-n3ccnc3)nn12`, for which the growth inhibition in test [1] is -9.92%; in test [2] it was -28.6%. The viability increase in test [3] is -1.45%. Further, the viability was 103% in test [4] and 88.4% in test [5]. The inhibition in test [6] is 0.61%. Further, the RAM network inhibition in test [7] was 3.79%.
For `CCCSc1nc2c(cnn2-c2ccc(F)cc2)c(=O)[nH]1`, the growth inhibition was -5.3% in test [1] and -3.29% in test [2]. Moreover, the viability increase in test [3] is -2.46%. In addition, the viability was 95% in test [4] and 94.7% in test [5]. The inhibition in test [6] was 0.82%. The RAM network inhibition in test [7] was 2.71%.
As to `CCCc1cc(C(=O)Nc2ccc(C)cc2)no1`, the growth inhibition was -3.58% in test [1] and -5.4% in test [2]. Moreover, the viability increase in test [3] was -0.63%. Moreover, the viability was 101% in test [4] and 97.6% in test [5]. In test [6], the inhibition was 1.32%. In addition, the RAM network inhibition in test [7] is 1.86%.
In the case of `CCN(CC)S(=O)(=O)c1ccc2c3c(cccc13)C(=O)N2`, the growth inhibition in test [1] was -12.1%; in test [2] it was -11.4%. Further, the viability increase in test [3] was -4.61%. Also, the results for the viability in test [4] and in test [5] were 97.1% and 96.8%, respectively. The inhibition in test [6] is 2.06%. Also, in test [7], the RAM network inhibition was 4.63%.
In the case of `COc1ccc(C)cc1NC(=O)CSc1nnc(-c2ccc(OC)c(OC)c2)n1N`, the growth inhibition in test [1] is 3.19%; in test [2], 14%. In addition, the viability increase in test [3] is -1.57%. For the same compound, the results for the viability in test [4] and in test [5] were 102% and 98.9%, respectively. Moreover, the inhibition in test [6] was 0.235%. In addition, the RAM network inhibition in test [7] was 7.82%.
Regarding `COC(=O)/C=C(\C)NC(=O)c1cccs1`, the growth inhibition in test [1] was -1.38%; in test [2], 4.05%. For the same compound, the viability increase in test [3] was 0.51%. Also, the viability was 101% in test [4] and 97.5% in test [5]. In test [6], the inhibition was -0.705%. For the same compound, the RAM network inhibition in test [7] is 0.06%.
Turning to `CC1CCCN(C(c2ccccc2)c2sc3ncnn3c2O)C1` (stereo unspecified), the figures for the growth inhibition in test [1] and in test [2] were -7.14% and -1.14%, respectively. Besides, the viability increase in test [3] was 3.23%. Further, the values for the viability in test [4] and in test [5] were 96.6% and 84.8%, respectively. In test [6], the inhibition was 2.16%. Besides, the RAM network inhibition in test [7] was 4.56%.
